Key:
[1] = Toxicity in Swiss mouse after 10 days; format: organism-based; conditions: in vivo
Method in brief: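 Acute toxicity: a single drug injection into four non-infected random-bred Swiss mice, with deaths recorded 10 days after injection.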

Plasmodium berghei = experiment: Antimalarial activity against Plasmodium berghei infected Swiss mice (Mus musculus) by intraperitoneal dose; format: functional; conditions: ip
Method in brief: (§1)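 Infected mice dosed i.p. once daily for 4 days, with the first dose 1 h after i.p. inoculation with parasites. ED50 is the dose giving 50% inhibition of parasite growth versus vehicle-treated controls (equal volume of vehicle), read from a plot of activity (% of control) against log dose. P. berghei is the sensitive strain and P. yoelii nigeriensis the multidrug-resistant strain.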

Mastomys coucha = experiment: Toxicity against Mastomys coucha assessed as methemoglobin levels at 15 mg/kg after 3 days; format: organism-based; design: dose 15 mg/kg; conditions: in vivo, 72 h
Method in brief: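 Mastomys coucha dosed at 15 mg/kg per day for 3 days, then blood methemoglobin measured as % MetHb. A vehicle group served as control. Values are mean±SEM per group from a set of three experiments.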

[2] = Therapeutic index, ratio of LD50 for Swiss mice (Mus musculus) to […] for Plasmodium berghei infected Swiss mice (Mus musculus); conditions: read-out: Ratio LD50/ED50
Method in brief: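 Ratio of acute LD50 to P. berghei ED50 in mice. LD50: one injection into four non-infected random-bred Swiss mice, deaths scored at 10 days. ED50: i.p. dosing once daily for 4 days, starting 1 h after i.p. parasite inoculation. Parasite growth inhibition is taken against vehicle-treated controls, and the value is read from % of control versus log dose.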

[3] = system: Plasmodium yoelii nigeriensis; experiment: Antimalarial activity against Plasmodium yoelii nigeriensis infected Swiss mice (Mus musculus) by intraperitoneal dose; format: functional; conditions: ip; method in brief: as §1
Plasmodium falciparum = experiment: Antimalarial activity against chloroquine-resistant Plasmodium falciparum W2; format: functional, organism-based

**Q.** Which LD50 at 240 h [1] does the source give for `CCOc1cc(NC2(CCCN)CC2)c2nc(OC)ccc2n1` here?
**A.** > 200 mg/kg

**Q.** What about the ED50 (Plasmodium berghei) of the same molecule?
**A.** 0.72 mg/kg

**Q.** And the Activity (Mastomys coucha)?
**A.** -0.1%

**Q.** What about the selectivity ratio [2] of the same molecule?
**A.** > 278

**Q.** What about the ED50 [3] of the same molecule?
**A.** 0.65 mg/kg

**Q.** What about the IC50 (Plasmodium falciparum) of the same molecule?
**A.** 45 nM

**Q.** Which results are given for `CCOc1cc(NC2(CCCN)CC2)c2ncccc2n1`?
**A.** LD50 at 240 h [1]: 161 mg/kg; ED50 (Plasmodium berghei): 0.88 mg/kg; Activity (Mastomys coucha): -0.12%; selectivity ratio [2]: 183; ED50 [3]: 1 mg/kg; IC50 (Plasmodium falciparum): 72 nM

**Q.** For `COc1cc(NC(C)(C)CCCN)c2nc(C(F)(F)F)ccc2n1`, which LD50 at 240 h [1] is on record?
**A.** > 200 mg/kg

**Q.** What about the ED50 (Plasmodium berghei) of the same molecule?
**A.** 1.5 mg/kg

**Q.** And the Activity (Mastomys coucha)?
**A.** -0.11%

**Q.** What about the selectivity ratio [2] of the same molecule?
**A.** > 133

**Q.** What about the ED50 [3] of the same molecule?
**A.** 1.7 mg/kg

**Q.** What about the IC50 (Plasmodium falciparum) of the same molecule?
**A.** 21 nM

**Q.** Which results are given for `CCOc1cc(NC(C)(C)CCCN)c2ncccc2n1`?
**A.** LD50 at 240 h [1]: 155 mg/kg; ED50 (Plasmodium berghei): 0.95 mg/kg; Activity (Mastomys coucha): -0.12%; selectivity ratio [2]: 163; ED50 [3]: 0.89 mg/kg; IC50 (Plasmodium falciparum): 77 nM

**Q.** With `CC(C)Oc1cc(NC2(CCCN)CC2)c2nc(C(F)(F)F)ccc2n1` as the molecule, how does the LD50 at 240 h [1] read?
**A.** > 200 mg/kg

**Q.** What about the ED50 (Plasmodium berghei) of the same molecule?
**A.** 0.26 mg/kg

**Q.** What about the Activity (Mastomys coucha) of the same molecule?
**A.** 0.14%

**Q.** And the selectivity ratio [2]?
**A.** > 769

**Q.** What about the ED50 [3] of the same molecule?
**A.** 0.23 mg/kg

**Q.** And the IC50 (Plasmodium falciparum)?
**A.** 55 nM

**Q.** What does the source list for `COc1ccc2nc(OC(C)C)cc(NC3(CCCN)CC3)c2n1`?
**A.** LD50 at 240 h [1]: > 200 mg/kg; ED50 (Plasmodium berghei): 0.31 mg/kg; Activity (Mastomys coucha): -0.12%; selectivity ratio [2]: > 645; ED50 [3]: 0.41 mg/kg; IC50 (Plasmodium falciparum): 47 nM

**Q.** What does the source list for `COc1cc(NC(C)CCCN)c2ncccc2c1` (stereo unspecified) [PRIMAQUINE]?
**A.** LD50 at 240 h [1]: 55 mg/kg; Activity (Mastomys coucha): 3.4%; IC50 (Plasmodium falciparum): > 10000 nM

**Q.** Which LD50 at 240 h [1] does the source give for `COc1cc(NC(C)(C)CCCN)c2nc(OC)ccc2n1` here?
**A.** > 200 mg/kg

**Q.** What about the ED50 (Plasmodium berghei) of the same molecule?
**A.** 1.6 mg/kg

**Q.** And the Activity (Mastomys coucha)?
**A.** 0.13%

**Q.** And the selectivity ratio [2]?
**A.** > 125

**Q.** What about the ED50 [3] of the same molecule?
**A.** 2 mg/kg

**Q.** And the IC50 (Plasmodium falciparum)?
**A.** 33 nM

**Q.** Which LD50 at 240 h [1] does the source give for `CC(C)Oc1cc(NC2(CCCN)CC2)c2ncccc2n1` here?
**A.** 175 mg/kg

**Q.** And the ED50 (Plasmodium berghei)?
**A.** 0.29 mg/kg

**Q.** And the Activity (Mastomys coucha)?
**A.** -0.1%

**Q.** What about the selectivity ratio [2] of the same molecule?
**A.** 603

**Q.** And the ED50 [3]?
**A.** 0.38 mg/kg

**Q.** And the IC50 (Plasmodium falciparum)?
**A.** 100 nM

**Q.** With `COc1cc(NC2(CCCN)CC2)c2ncccc2n1` as the molecule, how does the LD50 at 240 h [1] read?
**A.** 145 mg/kg

**Q.** And the ED50 (Plasmodium berghei)?
**A.** 1.6 mg/kg

**Q.** And the Activity (Mastomys coucha)?
**A.** 0.1%

**Q.** And the selectivity ratio [2]?
**A.** 91

**Q.** And the ED50 [3]?
**A.** 1.4 mg/kg

**Q.** What about the IC50 (Plasmodium falciparum) of the same molecule?
**A.** 57 nM

**Q.** Which ED50 (Plasmodium berghei) does the source give for `CCN(CC)CCCC(C)Nc1ccnc2cc(Cl)ccc12` (stereo unspecified) [CHLOROQUINE] here?
**A.** 2 mg/kg

**Q.** Which LD50 at 240 h [1] does the source give for `COc1cc(NC(C)(C)CCCN)c2ncccc2n1` here?
**A.** 130 mg/kg

**Q.** And the ED50 (Plasmodium berghei)?
**A.** 1.8 mg/kg

**Q.** And the Activity (Mastomys coucha)?
**A.** 0.1%

**Q.** What about the selectivity ratio [2] of the same molecule?
**A.** 72

**Q.** What about the ED50 [3] of the same molecule?
**A.** 2.1 mg/kg

**Q.** What about the IC50 (Plasmodium falciparum) of the same molecule?
**A.** 65 nM

**Q.** What does the source list for `CC(C)Oc1cc(NC(C)(C)CCCN)c2ncccc2n1`?
**A.** LD50 at 240 h [1]: 167 mg/kg; ED50 (Plasmodium berghei): 0.33 mg/kg; Activity (Mastomys coucha): -0.15%; selectivity ratio [2]: 506; ED50 [3]: 0.28 mg/kg; IC50 (Plasmodium falciparum): 110 nM

**Q.** What does the source list for `CCOc1cc(NC2(CCCN)CC2)c2nc(C(F)(F)F)ccc2n1`?
**A.** LD50 at 240 h [1]: > 200 mg/kg; ED50 (Plasmodium berghei): 0.75 mg/kg; Activity (Mastomys coucha): 0.095%; selectivity ratio [2]: > 267; ED50 [3]: 0.68 mg/kg; IC50 (Plasmodium falciparum): 58 nM

— ChEMBL document CHEMBL1137548, “Synthesis and evaluation of naphthyridine compounds as antimalarial agents” (Bioorg Med Chem Lett, 2007)
